From PMC9393037 (International Journal of Nanomedicine, 2022)

How the values were obtained:
[1] = Tissue distribution and targeting evaluation after i.v. administration to mice; type: in vivo, ICR mice; conditions: for Cmax: male, ICR, mouse, iv, 2.8 mg/kg
Procedure, shortened: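 Male ICR mice (6-8 weeks, 27-28 g) received 2.8 mg/kg i.v. as free compound or micelles. Four mice were killed per time point (0.17, 0.5, 1, 2 h), and heart, liver, lung, kidney and brain were collected. Tissues were rinsed, weighed, homogenised in cold saline (1:2 w/v), centrifuged, and supernatants assayed by LC-MS/MS.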

MCAO mice [2] = test: MCAO model: behavioural tests; type: in vivo, C57BL/6 mice; conditions: i.v. for 7 days, seventh day after the operation
Procedure, shortened: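 Male C57BL/6 mice (6-8 weeks, 24-26 g), four per group, were anaesthetised with 5% chloral hydrate i.p. The right CCA/ECA/ICA were exposed, and a monofilament was placed and removed after 1 h for reperfusion; sham mice had no monofilament. Dosing was i.v. for 7 days: free compound 3 mg/kg, micelles 1 or 3 mg/kg, edaravone 3 mg/kg. A blinded investigator scored Longa on days 1 and 7.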

In vitro release study = type: physicochemical; conditions: PBS pH = 7.4 and pH = 5, 1% SDS, 37 ℃
Procedure, shortened: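 Test compound-loaded micelles or free test compound were placed in a pre-soaked dialysis bag (MWCO 500) immersed in PBS containing 1% (w/v) SDS at pH 7.4 or pH 5. Bags were shaken at 200 rpm at 37 ℃. Outside medium was sampled at 0.5, 1, 2, 4, 6, 8, 12, 24 and 48 h and replaced with fresh PBS. Cumulative release was tracked.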

MCAO mice [3] = test: MCAO model: Nissl, TUNEL and LC3 immunofluorescence staining of brain sections; type: in vivo, C57BL/6 mice; conditions: i.v. for 7 days
[4] = Pharmacokinetics after single i.v. administration to rats; type: in vivo, Sprague Dawley rats
Procedure, shortened: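 Male Sprague Dawley rats (7-9 weeks, 240-260 g), six per group, were fasted overnight. Each received one tail-vein dose of 2 mg/kg as free compound (saline with 30% propylene glycol) or micelles. Jugular blood was drawn into heparinised tubes at 0.03–8 h, and plasma was separated at 4 ℃. Samples were quantified by validated LC-ESI-MS/MS, and PK parameters were calculated; mean ± SD.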

[5] = Sprague Dawley, rat, plasma, iv, 2 mg/kg

For `O=C(/C=C/c1ccc(O)cc1)c1ccc(O)cc1O` [ISL, (e)-1-(2,4-dihydroxyphenyl)-3-(4-hydroxyphenyl) −2-propen-1-one], the Cmax ([1]; brain) was 21.7 ± 3.45 ng/g, the Cmax ([1]; heart) was 69.2 ± 10.5 ng/g and the Cmax ([1]; kidney) was 713 ± 35 ng/g. The Cmax ([1]; liver) was 574 ± 137 ng/g, the Cmax ([1]; lung) was 179 ± 31.4 ng/g and the “detectability of ISL in tissues 1 h after administration” value ([1]; mice, i.v. 2.8 mg/kg, 1 h) was “could not be detected”. It also gave an AUC ([1]; mice, i.v. 2.8 mg/kg, Brain) of 8.34 ± 0.61 ng·h/g, an AUC ([1]; mice, i.v. 2.8 mg/kg, Heart) of 18.66 ± 2.11 ng·h/g and an AUC ([1]; mice, i.v. 2.8 mg/kg, Kidney) of 174.7 ± 9.70 ng·h/g. For the same compound, the AUC ([1]; mice, i.v. 2.8 mg/kg, Liver) was 207.70 ± 28.50 ng·h/g, the AUC ([1]; mice, i.v. 2.8 mg/kg, Lung) was 55.24 ± 6.28 ng·h/g and the “neurological scores (Longa scores) compared with the MCAO model group” value (MCAO mice [2]) was “significantly decreased”. The cumulative release (In vitro release study; in eight hours) was ~90%, the cumulative release (In vitro release study; within the first four hours) was “More than 60%” and the “Nissl staining of neurons (Nissl bodies)” value (MCAO mice [3]) was “not significantly different from that in the model group”. For the same compound, the “number of positive cells expressing the LC3 protein” value (MCAO mice [3]) was “less than that in the model group and more than that in the ISL-M group”, the “number of positive cells stained with the TUNEL” value (MCAO mice [3]) was “less than that in the model group and more than that in the ISL-M group” and the AUC(0-inf) [4, 5] was 373 ± 106 ng·h/mL. For the same compound, the AUC(0-t) [4, 5] was 307 ± 92.5 ng·h/mL, the MRT last [4, 5] was 10.2 ± 1.8 min and the clearance [4, 5] was 96.3 mL/min/kg. For the same compound, the “detectability of ISL in plasma over time” value ([4]; rats, single i.v. 2 mg/kg) was “could not be detected after 2 hours” and the “CL (clearance rate)” value ([4]; rats, single i.v. 2 mg/kg, plasma ISL) was 96.3 ± 29 mL/min/kg.
